Assay outcomes (PubChem)
CHRM1 agonist = activates human CHRM1 receptor; CHO-K1 hM1, Fluo-8 calcium fluorescence, agonist mode; 0% DMSO, 100% acetylcholine EC100; activation, % at 3 µM; 360,000 tested, 0.33% active; P11229;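 active = activation above the run's mean compound activation plus 3 SD, cut at about 16% in these data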;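 also: peak over basal fluorescence ratio within a 140 s kinetic read after compound addition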
CHRM5 agonist = CHRM5 agonism in calcium assay. P08912. 360,000 tested, 0.19% active. CHO-K1 hM5 cells, Fluo-8 calcium fluorescence; 0% DMSO wells, 100% maximal acetylcholine response. activation, % at 3 µM;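 active = activation above the run's mean over test compounds plus 3 SD, cut at about 23% in these data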;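 also: signal is peak over basal fluorescence ratio across the kinetic read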
Target sequence (P08912 whole entry, looked up): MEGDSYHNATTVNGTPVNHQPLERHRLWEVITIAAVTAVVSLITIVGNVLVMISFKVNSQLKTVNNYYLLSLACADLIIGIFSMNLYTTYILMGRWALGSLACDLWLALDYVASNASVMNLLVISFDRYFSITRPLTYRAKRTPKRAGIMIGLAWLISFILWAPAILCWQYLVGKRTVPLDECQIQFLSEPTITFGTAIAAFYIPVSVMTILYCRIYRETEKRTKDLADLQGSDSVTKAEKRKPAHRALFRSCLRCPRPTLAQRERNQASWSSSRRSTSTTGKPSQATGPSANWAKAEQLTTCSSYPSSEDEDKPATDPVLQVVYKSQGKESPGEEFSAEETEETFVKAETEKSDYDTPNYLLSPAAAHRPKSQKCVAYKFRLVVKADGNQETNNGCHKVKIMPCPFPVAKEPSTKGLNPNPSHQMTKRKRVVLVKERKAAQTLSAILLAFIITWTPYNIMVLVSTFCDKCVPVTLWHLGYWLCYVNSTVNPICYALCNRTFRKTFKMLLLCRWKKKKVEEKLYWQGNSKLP
M1 antag = human CHRM1 antagonism. CHO-K1 hM1, Fluo-8 calcium fluorescence, ACh EC80 antagonist. P11229. inhibition, % at 3 µM. 360,000 tested, 1.3% active;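 active = percent inhibition above its own plate's cutoff, namely the mean of that plate's compound wells plus 3 SD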;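 also: peak over basal fluorescence ratio during 140 s after agonist addition; 0% = ACh EC80 plus DMSO and 100% = DMSO alone without agonist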
CHRM5 antagonist = antagonists of human muscarinic M5 receptor (CHRM5); P08912; CHO-hM5 cells, Fluo-8 calcium fluorescence, ACh EC80; inhibition, % at 3 µM; 360,000 tested, 0.59% active;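 active = inhibition above a per-plate cutoff, the mean of that plate's test compounds plus 3 SD, cut at about 27% in these data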;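 also: 0% = acetylcholine EC80 with DMSO and 100% = DMSO without agonist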
CHRM1 PAM = human CHRM1 positive allosteric modulation; activation, % at 3 µM; AID 588819; 360,000 tested, 0.088% active; CHO-K1 hM1, Fluo-8 calcium fluorescence, ACh EC20; 0% = ACh EC20, 100% = maximal ACh; P11229; in the data active = activation above about 19%, passing the limit was not always enough
M5 PAM = CHRM5 positive allosteric modulation; CHO-K1 hM5, Fluo-8 calcium, ACh EC20 PAM; 0% = ACh EC20, 100% = ACh EC100; activation, % at 3 µM; 360,000 tested, 0.3% active;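 active = activation above the run cutoff, the mean activation of all test compounds plus 3 SD, cut at about 18% in these data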
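system = human M5 receptor in CHO-K1 cells | compound = one concentration, 3 µM final (nominal) | schedule = Post-acetylcholine fluorescence recording 140 s | signal = Fluo-8 calcium dye fluorescence, kinetic read | benchmarks = low control EC20 acetylcholine (0%), high control EC100 acetylcholine (100%) | repeats = singlicate, one well per test compound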
* = called active by the depositor; x = no result shown. A selection: hits, their analogues and other compounds. The true share with any hit is near 2%.

SMILES	CHRM1 agonist	CHRM5 agonist	M1 antag	CHRM5 antagonist	CHRM1 PAM	M5 PAM
O=C1NC[C@@H](CCCCN2C[C@H](Cc3ccccc3)N(Cc3ccccc3)C(=O)C2=O)N(Cc2ccccc2)C1=O	x	-1	x	6	x	-2
CCOc1ccc2[nH]c3c(N4CCc5ccccc5C4)ncnc3c2c1	0	-7	-12	17	21	-9
Cc1cc(NC(=O)CSCC(=O)OCC(=O)c2ccc(Br)cc2)no1	0	4	-9	-7	4	1
CCOC(=O)C1=CCN(S(=O)(=O)c2ccccc2Cl)C1c1ccc(C)cc1 (stereo not given)	-7	-5	6	6	-10	-10
O=c1n(Cc2ccccc2)c(O)c2n1Cc1ccccc1N=C2c1ccc(C(F)(F)F)cc1	-3	0	-17	8	-7	-3
COc1ccc(CNC(=O)c2cccc3c(-c4cccnc4)coc23)cc1OC	4	9	34*	35*	-17	-18
COc1ccccc1N1CCN(CC(=O)Nc2ccccc2C(=O)NC(C)c2ccccc2)CC1 (stereo not given)	7	12	35*	18	-19	-32
O=C(c1ccccc1)c1ccc2nc(-c3ccc(NC(=O)c4ccccc4Br)cc3)[nH]c2c1	-4	1	11	12	-3	-11
Nc1nonc1-n1nnc(C(=O)N/N=C/c2ccc(F)cc2)c1-c1cccs1	19*	8	-1	2	4	-1
CCOC(=O)c1sc(NC(=O)Nc2cccc(Cl)c2)cc1C	3	7	43*	37*	-18	-18
COc1cccc(S(=O)(=O)N(C)C[C@@H]2Oc3ncc(C#CCN(C)C)cc3C(=O)N([C@H](C)CO)C[C@H]2C)c1	-10	-2	49*	-3	-31	-3
Cc1cc(O)ccc1-c1cc(C(=O)NCc2ccc(F)cc2)[nH]n1	25*	33*	3	-12	-3	-3
CCC(C)(C)C(=O)Nc1ncc(S(=O)(=O)c2ccc([N+](=O)[O-])cc2)s1	16	16	-11	9	-6	-9
O=C(c1nn(Cc2ccccc2)c(=O)c2ccccc12)N1CCN(C/C=C/c2ccccc2)CC1	-5	-5	95*	21	-22	-21
Cc1nc2ccc(NS(=O)(=O)c3c(F)cc(F)cc3Br)cc2s1	-1	6	37*	21	-15	-14
CC(C)CN(CCCNC(=O)CN1C(=O)CSc2ccc(S(=O)(=O)N3CCOCC3)cc21)CC(C)C	-6	-1	4	-1	1	-5
CCOC(=O)Cn1c(-c2ccccc2)cc(SC)c(C#N)c1=O	-8	-10	52*	-3	-27	-11
S=C(NCCC(c1ccccc1)c1ccccc1)Nc1ccc(Cl)cc1	-2	1	26	33*	-11	-14
COC(=O)[C@@]1(Cc2ccccc2)[C@H]2C(=O)N(C)C(=O)[C@H]2[C@H]2CN=C(SCC3CC3)N21	-4	-1	-11	18	5	-3
O=C(CNC(=O)c1cncc(Br)c1)Nc1ccc(F)c(F)c1F	-5	-2	4	16	-5	-8
CC1Cc2cc(-c3csc(NC(=O)Cc4cccs4)n3)ccc2N1S(C)(=O)=O (stereo not given)	1	4	26*	14	-12	-18
CN(C(=O)CSc1nc2ccccc2c(=O)n1C)C1CCS(=O)(=O)C1 (stereo not given)	6	1	-14	11	7	1
CN(C)CCNC(=O)c1sc2nc(-c3ccccc3)cc(C(F)(F)F)c2c1N	0	5	-11	9	4	-4
O=C(Nc1cccc(-c2nc3ccccc3s2)c1)c1cccs1	-11	-5	30*	14	-5	-9
CC(=O)C[C@@H]1OC[C@H](Cc2ccccc2)N1S(=O)(=O)c1ccc(C)cc1	x	-1	x	-4	x	-4
SMILES	CHRM1 agonist	CHRM5 agonist	M1 antag	CHRM5 antagonist	CHRM1 PAM	M5 PAM
O=C(Nc1nnc(-c2ccc3c(c2)CCCC3)o1)c1ccccc1	17*	4	-5	2	6	-1
CN(C)C=Nc1nonc1-c1ccccc1	-4	0	-6	1	3	2
CC(CN(C)C)CN1c2ccccc2Sc2ccccc21 (stereo not given)	-6	1	101*	98*	-28	-19
CCC(C(=O)NCc1cccs1)n1nc(C)n2c(cc3occc32)c1=O (stereo not given)	-1	1	-9	-29	14	26*
O=C(Cn1c(=O)cnc2ccccc21)Nc1ccccc1N1CCOCC1	4	3	-8	-34	18	28*
COc1ccc(Sc2ccc(NC(=O)c3ccccc3Cl)cc2C#N)cc1	0	-2	-22	8	-4	-11
Cc1c(C(=O)OCC(=O)N(C)c2ccccc2)oc2ccccc12	-5	-6	33*	-10	-22	2
CC(C)c1nnc(NC(=O)C2c3ccccc3Oc3ccccc32)s1	1	8	45*	-6	-19	12
O=C(CSc1nnc(NC(=O)c2c(F)cccc2F)s1)NC1CCCC1	-2	-3	8	18	-7	-8
CNC(=O)Cn1nc(C)c(S(=O)(=O)N2CCOCC2)c1C	-1	2	-5	-1	7	8
COc1cccc(C(=O)C[n+]2ccccc2/C=N/O)c1	-11	-5	27*	0	-20	-9
O=C(Nc1nnc([C@@H]2C[C@H](O)[C@@H](CO)O2)s1)Nc1ccc(F)cc1F	-2	0	-9	-7	5	0
Cc1c(Cl)cnc(NC(=O)COC(=O)c2cccc(S(=O)(=O)N3CCOCC3)c2)c1Cl	7	0	-3	-2	0	2
COc1ccc(C)cc1-n1c(SCC(=O)N2CCOCC2)nc2ccccc2c1=O	-4	-1	7	0	-5	2
COc1ccc(CCCNC(=O)C2(C)Cc3c(-c4cccc(C(N)=O)c4)ccnc3O2)cc1 (stereo not given)	7	3	-11	10	10	-10
C/C(CC(=O)Nc1ccc(Cl)cc1Cl)=N\NC(=O)C(=O)N1CCCC1	-1	-1	-11	0	10	2
Cc1sc2nc(CN(Cc3cccs3)C(=O)NC3CCCCC3)[nH]c(=O)c2c1C	7	-1	-35	-3	14	29*
